What was measured:
D(3) dopamine receptor = D(3) dopamine receptor (Homo sapiens, UniProt P35462); assay: Displacement of [3H] Spiperone from human D3 receptor expressed in CHO cells by competitive radioligand binding assay; format: cell-based
Homo sapiens [1] = species on record: Homo sapiens; assay: Selectivity index, ratio of Ki for displacement of [3H] Spiperone from human D3 receptor expressed in CHO cells to Ki for displacement of [3H] Spiperone from human D4.4 receptor expressed in CHO cells; format: cell-based
Method in brief: (§1)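 Competition binding against [3H]spiperone on membranes of CHO cells stably expressing cloned human D2L, D2S, D3 or D4.4 receptors. Ki from monophasic curve fits; mean ± SEM of three to seven experiments, each in triplicate. Selectivity calculated as Ki(D2L, D2S or D3) divided by Ki(D4.4).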

Homo sapiens [2] = species on record: Homo sapiens; assay: Selectivity index, ratio of Ki for displacement of [3H] Spiperone from human D2L receptor expressed in CHO cells to Ki for displacement of [3H] Spiperone from human D4.4 receptor expressed in CHO cells; format: cell-based; method in brief: as §1
Homo sapiens [3] = species on record: Homo sapiens; assay: Selectivity index, ratio of Ki for displacement of [3H] Spiperone from human D2S receptor expressed in CHO cells to Ki for displacement of [3H] Spiperone from human D4.4 receptor expressed in CHO cells; format: cell-based; method in brief: as §1
D(4) dopamine receptor [4] = biological target: T1, D(4) dopamine receptor (Homo sapiens, UniProt P21917); assay: Agonist activity at human D4 receptor expressed in HEK293T cells co-expressing G-alphaqi assessed as accumulation of inositol monophosphate using d2-labelled IP1 conjugate incubated for 90 mins by HTRF assay; format: functional, cell-based
T1 sequence (P21917 whole entry): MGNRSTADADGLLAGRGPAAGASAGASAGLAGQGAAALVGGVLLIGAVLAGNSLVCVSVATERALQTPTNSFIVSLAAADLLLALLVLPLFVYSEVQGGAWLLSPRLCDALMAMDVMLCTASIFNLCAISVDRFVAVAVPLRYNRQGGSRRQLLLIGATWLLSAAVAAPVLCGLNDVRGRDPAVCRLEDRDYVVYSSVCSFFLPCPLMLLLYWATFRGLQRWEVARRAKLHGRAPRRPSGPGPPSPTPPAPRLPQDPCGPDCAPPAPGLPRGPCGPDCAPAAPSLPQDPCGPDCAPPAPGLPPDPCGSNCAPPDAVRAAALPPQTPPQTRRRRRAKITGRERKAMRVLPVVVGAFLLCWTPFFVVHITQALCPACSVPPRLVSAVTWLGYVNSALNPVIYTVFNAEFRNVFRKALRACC

D(2) dopamine receptor [5] = biological target: T2, D(2) dopamine receptor (Homo sapiens, UniProt P14416); assay: Displacement of [3H] Spiperone from human D2L receptor expressed in CHO cells by competitive radioligand binding assay; format: cell-based
T2 sequence (P14416 whole entry): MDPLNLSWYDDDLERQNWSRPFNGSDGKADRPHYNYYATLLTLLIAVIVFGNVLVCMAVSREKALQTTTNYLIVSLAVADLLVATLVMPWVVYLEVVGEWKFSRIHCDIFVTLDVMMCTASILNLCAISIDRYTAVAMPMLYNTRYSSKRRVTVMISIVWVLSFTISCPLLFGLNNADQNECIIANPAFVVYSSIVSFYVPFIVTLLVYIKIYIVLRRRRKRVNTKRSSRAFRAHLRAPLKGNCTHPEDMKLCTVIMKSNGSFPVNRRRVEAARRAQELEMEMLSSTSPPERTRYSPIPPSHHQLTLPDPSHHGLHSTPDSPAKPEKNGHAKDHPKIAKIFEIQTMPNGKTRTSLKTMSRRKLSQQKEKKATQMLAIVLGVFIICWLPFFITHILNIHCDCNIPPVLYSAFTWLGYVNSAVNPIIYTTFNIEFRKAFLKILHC

D(4) dopamine receptor [6] = biological target: T1, D(4) dopamine receptor; assay: Antagonist activity at […] D4 receptor (unknown origin) expressed in HEK293 cells co-expressing beta-arrestin2 assessed as inhibition of quinpirole-induced beta-arrestin2 recruitment preincubated for 30 mins followed by quinpirole addition and further incubated for 6 hrs by Path-Hunter assay; format: cell-based
D(2) dopamine receptor [7] = biological target: T2, D(2) dopamine receptor; assay: Displacement of [3H] Spiperone from human D2S receptor expressed in CHO cells by competitive radioligand binding assay; format: cell-based
D(4) dopamine receptor [8] = biological target: T1, D(4) dopamine receptor; format: cell-based, HEK293
D(4) dopamine receptor [9] = biological target: T1, D(4) dopamine receptor; assay: Displacement of [3H] Spiperone from human D4.4 receptor expressed in CHO cells by competitive radioligand binding assay; format: cell-based

Chain of D(3) dopamine receptor (P35462 whole entry): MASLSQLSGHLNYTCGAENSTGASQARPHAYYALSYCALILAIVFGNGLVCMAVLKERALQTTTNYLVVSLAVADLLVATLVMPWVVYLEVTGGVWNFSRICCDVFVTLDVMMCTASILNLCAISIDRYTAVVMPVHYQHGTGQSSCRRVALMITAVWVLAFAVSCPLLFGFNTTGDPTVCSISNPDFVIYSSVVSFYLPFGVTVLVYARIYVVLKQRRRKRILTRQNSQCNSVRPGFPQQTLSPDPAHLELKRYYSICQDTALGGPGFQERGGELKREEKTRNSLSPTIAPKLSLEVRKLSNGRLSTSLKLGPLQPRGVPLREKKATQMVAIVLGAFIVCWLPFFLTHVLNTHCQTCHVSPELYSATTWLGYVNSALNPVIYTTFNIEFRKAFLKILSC

Ki (D(3) dopamine receptor) [nM]	EC50 (D(4) dopamine receptor [4]) [nM]	Ki (D(2) dopamine receptor [5]) [nM]	IC50 (D(4) dopamine receptor [6]) [nM]	Ki (D(2) dopamine receptor [7]) [nM]	EC50 (D(4) dopamine receptor [8]) [nM]	Ki (D(4) dopamine receptor [9]) [nM]	SMILES	Ratio Ki (Homo sapiens [1])	Ratio Ki (Homo sapiens [2])	Ratio Ki (Homo sapiens [3])
25	1.8	6.6	49	4.3	340	0.55	COc1ccccc1N1CCN(CCCNC(=O)NN(Cc2ccccc2)c2ccc(F)cc2)CC1	45	12	7.8
640	–	210	–	120	–	15	COc1ccccc1N1CCN(CCCNC(=O)NN(Cc2ccc(C#N)cc2)c2ccc(F)cc2)CC1	43	14	8
1800	–	390	–	430	–	28	O=C(NCCN1CCN(c2ccc(Br)cc2)CC1)NN(Cc1ccccc1)c1ccccc1	64	14	15
130	–	32	–	23	–	2.9	COc1ccccc1N1CCN(CCCNC(=O)NN(Cc2ccccc2)c2ccc(Cl)cc2)CC1	45	11	7.9
130	–	55	–	34	–	3.4	COc1ccccc1N1CCN(CCCNC(=O)NN(Cc2ccccc2)c2ccc(Br)cc2)CC1	38	16	10
61	–	35	–	24	–	15	COc1ccccc1N1CCN(CCCNC(=O)NN(Cc2ccccc2)c2ccc(Cl)cc2Cl)CC1	4	2.3	1.6
76	–	42	–	19	–	2.6	COc1ccc(N(Cc2ccccc2F)NC(=O)NCCCN2CCN(c3ccccc3OC)CC2)cc1	29	16	7.3
850	–	500	–	380	–	17	O=C(NCCCN1CCN(c2ccc(Cl)cc2)CC1)NN(Cc1ccc(F)cc1)c1ccccc1	50	29	22
120	–	45	–	19	–	1.7	COc1ccc(N(Cc2ccccc2)NC(=O)NCCCN2CCN(c3ccccc3OC)CC2)cc1	71	26	11
120	–	270	–	140	–	36	COc1ccccc1N1CCN(CCNC(=O)/N=N/c2ccc(F)cc2)CC1	3.3	7.5	3.9
2000	–	580	–	440	–	18	O=C(NCCCN1CCN(c2ncccn2)CC1)NN(Cc1ccccc1)c1ccccc1	110	32	24
76	–	160	–	94	–	4.4	COc1ccccc1N1CCN(CCCCNC(=O)NN(Cc2ccccc2)c2ccc(F)cc2)CC1	17	36	21
400	–	160	–	110	–	2.9	COc1ccc(N(Cc2ccc(F)cc2)NC(=O)NCCCN2CCN(c3ccccc3OC)CC2)cc1	140	55	38
320	–	150	–	110	–	33	COc1ccc(N(Cc2cccc(OC)c2)NC(=O)NCCCN2CCN(c3ccccc3OC)CC2)cc1	9.7	4.5	3.3
150	–	110	–	62	–	5.9	COc1cccc(CN(NC(=O)NCCCN2CCN(c3ccccc3OC)CC2)c2ccc(F)cc2)c1	25	19	11
220	–	250	–	110	–	16	COc1ccc(N(Cc2ccc(C#N)cc2)NC(=O)NCCCN2CCN(c3ccccc3OC)CC2)cc1	14	16	6.9
160	–	92	–	47	–	3.6	COc1ccccc1N1CCN(CCCNC(=O)NN(Cc2ccccc2F)c2ccc(F)cc2)CC1	44	26	13
110	–	140	–	42	–	5.9	COc1ccccc1N1CCN(CCCNC(=O)NN(Cc2ccc(-c3ccccc3)cc2)c2ccc(F)cc2)CC1	19	24	7.1
860	–	210	–	300	–	64	C=C(C)CN(NC(=O)NCCCN1CCN(c2ccccc2OC)CC1)c1ccc(OC)cc1	13	3.3	4.7

— ChEMBL document CHEMBL4321823, “Benzyl Phenylsemicarbazides: A Chemistry-Driven Approach Leading to G Protein-Biased Dopamine D4 Receptor Agonists with High Subtype Selectivity” (J Med Chem, 2019)
